A short description of series [1]: Lipophilicity, logD of the compound. It counts as physicochemical. Particulars: octanol/water.
Series [2] is described as follows: Aqueous solubility at pH 7.4 under thermodynamic conditions. It counts as physicochemical. The conditions noted are these: buffer, read-out: Therm_solubility. The procedure, abridged:
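Thermodynamic solubility measured from solid samples in aqueous medium at pH 7.4.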

The target in series [3] is Growth hormone secretagogue receptor type 1 (Homo sapiens, UniProt Q92847). Briefly: Displacement of [125I]human ghrelin from human GHS-R1a expressed in HEK cell membranes after 60 mins by gamma counting method. On the set-up: species or system HEK293.
In series [4] the test system is MDR1. In words: Efflux ratio in MDCK cells expressing MDR1 at 10 uM. It counts as ADME, cell-based, Canis lupus familiaris. Particulars: dog. The procedure, abridged: (§1)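 MDCK-MDR1 monolayers incubated with compound at 10 µM; permeability measured in both A→B and B→A directions, giving Papp A-B (x10^6 cm/s) and the efflux ratio.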
Series [5] deals with MDR1. In words: Apparent permeability in MDCK cells expressing MDR1 at 10 uM assessed as apical to basolateral side transport. Particulars: dog. It counts as ADME, cell-based, Canis lupus familiaris. The method in brief:
as §1

The nature of series [6]: Cmax in Han-Wistar rat at 2 mg/kg, po by LC-MS/MS method. It counts as ADME, organism-based. Further details: dose 2 mg/kg, route oral. The conditions noted are these: in vivo. The procedure, abridged: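 Oral gavage in male HW rats, beagle dogs or CD-1 mice, vehicle Pluronic F127 in water. EDTA plasma was collected over 24 h and quantified by LC/MS/MS after acetonitrile precipitation. Cmax and bioavailability were obtained by non-compartmental analysis against IV data.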

The nature of series [7]: Ratio of drug level in homogenized brain to plasma in Han-Wistar rat measured 1 hr after iv bolus then iv infusion by LC-MS/MS method. The conditions noted are these: read-out: BPR. It counts as ADME, organism-based. The procedure, abridged: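 Brain:plasma ratio in homogenized brain 1 h after IV bolus followed by IV infusion. The free ratio used free fractions measured in plasma and brain (brain slice method or brain homogenate).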

Converted amounts (≈) assume the structure as drawn.

Growth hormone secretagogue receptor type 1, sequence (Q92847 whole entry): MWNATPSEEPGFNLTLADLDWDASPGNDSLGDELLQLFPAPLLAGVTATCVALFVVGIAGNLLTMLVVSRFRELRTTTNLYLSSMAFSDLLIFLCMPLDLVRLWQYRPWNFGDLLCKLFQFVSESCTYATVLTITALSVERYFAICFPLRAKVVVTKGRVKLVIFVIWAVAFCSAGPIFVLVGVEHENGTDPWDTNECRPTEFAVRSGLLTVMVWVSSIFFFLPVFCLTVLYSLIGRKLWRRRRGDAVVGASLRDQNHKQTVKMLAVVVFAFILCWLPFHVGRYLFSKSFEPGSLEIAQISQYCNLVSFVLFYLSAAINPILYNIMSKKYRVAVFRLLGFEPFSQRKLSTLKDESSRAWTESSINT

In the case of `COc1ccc2nc(NC(=O)NC(=O)c3ccccc3Cl)sc2c1`, the logD in series [1] is more than 4. Besides, the solubility thermodynamic in series [2] came to 0.78 µM (≈ 0.282 µg/mL). This compound gave a half-maximal inhibitory concentration (IC50) in series [3] of 76 nM.

In the case of `C#Cc1ccc(Cl)c(C(=O)NC(=O)Nc2nc3ccc(S(=O)(=O)CCCN4CCN(C)CC4)cc3s2)c1`, in the series on MDR1 [4], the efflux ratio at 10 µM was 3.3. The Papp A→B at 10 µM in the series on MDR1 [5] was 3.3 ×10⁻⁶ cm/s. The Cmax in series [6] worked out at 1400 nM. In addition, the logD in series [1] was 2.3. Besides, in series [7], the Kp at 1 h was less than 0.03. In addition, in series [3], the IC50 stood at 5.1 nM.

As for `Cc1ccn(-c2ccc(C(=O)NC(=O)Nc3nc4ccc(S(=O)(=O)CCCN5CCN(C)CC5)cc4s3)c(Cl)c2)n1`, the efflux ratio at 10 µM in the series on MDR1 [4] came out at 0.86. Moreover, the Papp A→B at 10 µM with MDR1 [5] worked out at 3.5 ×10⁻⁶ cm/s. The Cmax in series [6] stood at 220 nM. In addition, the logD in series [1] is 2.6. Besides, the IC50 in series [3] is 0.48 nM.

Turning to `CN1CCN(CCCS(=O)(=O)c2ccc3nc(NC(=O)NC(=O)c4cc(N5CCCC5)ccc4Cl)sc3c2)CC1`, in the series on MDR1 [4], the efflux ratio at 10 µM was found to be 0.55. Also, in the series on MDR1 [5], the Papp A→B at 10 µM was 4.5 ×10⁻⁶ cm/s. The Cmax in series [6] came to 640 nM. This compound yielded a logD in series [1] of 3.1. The Kp at 1 h in series [7] was less than 0.03. The compound also returned an IC50 in series [3] of 0.29 nM.

In series [1], `CC(C)NCCS(=O)(=O)c1ccc2nc(NC(=O)NC(=O)c3ccccc3Cl)sc2c1` yielded a logD of 2.3. Besides, in series [2], the solubility thermodynamic was 71 µM (≈ 34.2 µg/mL).

`CS(=O)(=O)c1ccc2nc(NC(=O)NC(=O)c3ccccc3Cl)oc2c1` showed a log distribution coefficient (logD) in series [1] of 1.1. Besides, in series [2], the solubility thermodynamic was found to be 72 µM (≈ 28.4 µg/mL). The compound further displayed an IC50 in series [3] of more than 10000 nM.

The compound `CS(=O)(=O)c1ccc2nc(NC(=O)NC(=O)c3ccccc3Cl)sc2c1` returned a logD in series [1] of 2.5. In series [2], the solubility thermodynamic was less than 0.47 µM. Moreover, the IC50 in series [3] amounted to 120 nM.

Regarding `Cc1ccn(-c2ccc(Cl)c(C(=O)NC(=O)Nc3nc4ccc(S(=O)(=O)CCCN5CCN(C)CC5)cc4s3)c2)n1`, the efflux ratio at 10 µM in the series on MDR1 [4] turned out to be 14. Also, in the series with MDR1 [5], the Papp A→B at 10 µM amounted to 0.68 ×10⁻⁶ cm/s. Moreover, the concentration in series [6] peaked (Cmax) at 410 nM. Besides, the logD in series [1] was determined as 2.6. Further, in series [3], the IC50 came out at 0.53 nM.

Regarding `CN(C)CCCS(=O)(=O)c1ccc2nc(NC(=O)NC(=O)c3ccccc3Cl)sc2c1`, in the series on MDR1 [4], the efflux ratio at 10 µM was determined as 1.4. Besides, the Papp A→B at 10 µM in the series on MDR1 [5] worked out at 13 ×10⁻⁶ cm/s. Moreover, in series [1], the logD was found to be 1.7. In addition, the solubility thermodynamic in series [2] turned out to be 240 µM (≈ 115 µg/mL).

`COc1ccc2nc(NC(=O)NC(=O)c3c(Cl)cccc3Cl)sc2c1` displayed a logD in series [1] of more than 3.9. Moreover, the solubility thermodynamic in series [2] is less than 0.71 µM. The IC50 in series [3] amounted to 210 nM.

On to `CN1CCC(S(=O)(=O)c2ccc3nc(NC(=O)NC(=O)c4ccccc4Cl)sc3c2)CC1`, for which the efflux ratio at 10 µM with MDR1 [4] amounted to 0.9. In the series with MDR1 [5], the Papp A→B at 10 µM was 17 ×10⁻⁶ cm/s. The same compound yielded a logD in series [1] of 2.2. For the same compound, the solubility thermodynamic in series [2] came to 69 µM (≈ 34 µg/mL). Moreover, in series [3], the IC50 amounted to 65 nM.

Turning to `CN1CCN(CCCS(=O)(=O)c2ccc3nc(NC(=O)NC(=O)c4cc(-n5cccc5)ccc4Cl)sc3c2)CC1`, the efflux ratio at 10 µM in the series on MDR1 [4] came out at 38. In the series with MDR1 [5], the Papp A→B at 10 µM worked out at 0.37 ×10⁻⁶ cm/s. In series [6], this compound showed a Cmax of 580 nM. The compound further returned a logD in series [1] of 2.6. In series [3], this compound returned an IC50 of 0.15 nM.

Compound `CS(=O)(=O)c1ccc2sc(NC(=O)NC(=O)c3ccccc3Cl)nc2c1` returned a logD in series [1] of 2.8. In addition, in series [2], the solubility thermodynamic worked out at 3 µM (≈ 1.23 µg/mL). This compound also showed an IC50 in series [3] of 4700 nM.

The compound `CN1CCN(CCS(=O)(=O)c2ccc3nc(NC(=O)NC(=O)c4ccccc4Cl)sc3c2)CC1` came in with a logD in series [1] of 1.5. The solubility thermodynamic in series [2] was determined as 240 µM (≈ 125 µg/mL).

Turning to `CN1CCN(CCCS(=O)(=O)c2ccc3nc(NC(=O)NC(=O)c4cc(-c5ccccn5)ccc4Cl)sc3c2)CC1`, in the series on MDR1 [4], the efflux ratio at 10 µM was found to be 19. Also, the Papp A→B at 10 µM with MDR1 [5] stood at 0.52 ×10⁻⁶ cm/s. This compound had a Cmax in series [6] of 1000 nM. In series [1], this compound showed a logD of 2.5. Also, the IC50 in series [3] amounted to 0.69 nM.

On to `CCN(CC)CCCS(=O)(=O)c1ccc2nc(NC(=O)NC(=O)c3cc(-n4cccn4)ccc3Cl)sc2c1`, for which the efflux ratio at 10 µM in the series on MDR1 [4] was determined as 12. Further, the Papp A→B at 10 µM in the series with MDR1 [5] was 0.71 ×10⁻⁶ cm/s. Besides, in series [6], the peak level (Cmax) was 1600 nM. Besides, the logD in series [1] worked out at 2.1. Besides, the IC50 in series [3] amounted to 3.9 nM.

For the compound `CN1CCN(CCCS(=O)(=O)c2ccc3nc(NC(=O)NC(=O)c4cc(-n5cccn5)c(Cl)cc4Cl)sc3c2)CC1`, in the series with MDR1 [4], the efflux ratio at 10 µM is 55. Also, in the series with MDR1 [5], the Papp A→B at 10 µM amounted to 0.4 ×10⁻⁶ cm/s. For the same compound, in series [6], the peak level (Cmax) was 30 nM. This compound also showed a logD in series [1] of 2.3.

`CS(=O)(=O)c1ccc2nc(NC(=O)NC(=O)c3cc(-n4cccc4)ccc3Cl)sc2c1` showed a logD in series [1] of 2.8.

On to `CCN(CC)CCCS(=O)(=O)c1ccc2nc(NC(=O)NC(=O)c3ccccc3Cl)sc2c1`, for which, in the series with MDR1 [4], the efflux ratio at 10 µM came out at 2.7. Also, in the series on MDR1 [5], the Papp A→B at 10 µM turned out to be 5.4 ×10⁻⁶ cm/s. Also, in series [1], the logD was found to be 1.7. The solubility thermodynamic in series [2] was 280 µM (≈ 143 µg/mL). The half-inhibitory concentration (IC50) in series [3] worked out at 13 nM.

For `CN1CCCN(CCCS(=O)(=O)c2ccc3nc(NC(=O)NC(=O)c4ccccc4Cl)sc3c2)CC1`, in the series on MDR1 [4], the efflux ratio at 10 µM turned out to be 41. Besides, in the series on MDR1 [5], the Papp A→B at 10 µM came out at 0.7 ×10⁻⁶ cm/s. This compound also registered a logD in series [1] of 1. Further, in series [2], the solubility thermodynamic was found to be 340 µM (≈ 187 µg/mL). The IC50 in series [3] came out at 4.2 nM.

In series [1], `COCCNCCCS(=O)(=O)c1ccc2nc(NC(=O)NC(=O)c3ccccc3Cl)sc2c1` came in with a logD of 1.3. In addition, the solubility thermodynamic in series [2] came out at 87 µM (≈ 44.5 µg/mL). Further, the IC50 in series [3] worked out at 8.6 nM.

In the case of `O=C(NC(=O)c1ccccc1Cl)Nc1nc2ccc(S(=O)(=O)CCN3CCCC3)cc2s1`, the logD in series [1] is 2.7. For the same compound, the solubility thermodynamic in series [2] is 64 µM (≈ 31.6 µg/mL).

Turning to `CCN(CC)CCCS(=O)(=O)c1ccc2nc(NC(=O)NC(=O)c3cc(-n4cccc4)ccc3Cl)sc2c1`, in the series on MDR1 [4], the efflux ratio at 10 µM turned out to be 42. In addition, the Papp A→B at 10 µM with MDR1 [5] worked out at 0.1 ×10⁻⁶ cm/s. Moreover, in series [6], the Cmax amounted to 3600 nM. In addition, in series [1], the logD was found to be 2.9. The compound further gave an IC50 in series [3] of 0.43 nM.

For `CN1CCN(CCCS(=O)(=O)c2ccc3nc(NC(=O)NC(=O)c4cc(-n5cccn5)ccc4Cl)sc3c2)CC1`, the efflux ratio at 10 µM in the series on MDR1 [4] came out at 7.6. Also, the Papp A→B at 10 µM with MDR1 [5] stood at 2.9 ×10⁻⁶ cm/s. In addition, the highest level in series [6] (Cmax) was 1200 nM. In series [1], this compound returned a logD of 2. Moreover, in series [7], the Kp at 1 h was less than 0.03. In series [3], this compound had an IC50 of 0.67 nM.

Take `Cc1cc(C)n(-c2ccc(Cl)c(C(=O)NC(=O)Nc3nc4ccc(S(=O)(=O)CCCN5CCN(C)CC5)cc4s3)c2)n1`: the efflux ratio at 10 µM in the series on MDR1 [4] was determined as 76. In addition, in the series with MDR1 [5], the Papp A→B at 10 µM was found to be 0.44 ×10⁻⁶ cm/s. In addition, the concentration in series [6] peaked (Cmax) at 78 nM. In series [1], this compound showed a logD of 2.5. The IC50 in series [3] was found to be 1.3 nM.

For `CN1CCN(CCCS(=O)(=O)c2ccc3nc(NC(=O)NC(=O)c4cccc(-n5cccn5)c4Cl)sc3c2)CC1`, the efflux ratio at 10 µM in the series on MDR1 [4] worked out at 25. Further, the Papp A→B at 10 µM in the series with MDR1 [5] amounted to 0.91 ×10⁻⁶ cm/s. For the same compound, the Cmax in series [6] came to 12 nM. The logD in series [1] was 1.6.

In the case of `CN1CCN(CCCS(=O)(=O)c2ccc3nc(NC(=O)NC(=O)c4cc(N5CCCC5)c(C#N)cc4Cl)sc3c2)CC1`, in series [1], the logD came to 2.8. This compound also showed an IC50 in series [3] of 0.24 nM.

As for `COc1cc(Cl)c(C(=O)NC(=O)Nc2nc3ccc(S(=O)(=O)CCCN4CCN(C)CC4)cc3s2)cc1-n1cccn1`, the efflux ratio at 10 µM in the series with MDR1 [4] was 46. Also, the Papp A→B at 10 µM in the series on MDR1 [5] was 0.86 ×10⁻⁶ cm/s. The same compound registered a logD in series [1] of 2.2.

The logD is the decadic logarithm of the distribution of all forms, ionised or not, between an organic phase and buffer at a given pH. A higher logD goes with higher lipophilicity. The IC50 is the concentration that inhibits the measured activity by half. Lower therefore signals greater potency. The efflux ratio is the permeability from basolateral to apical divided by that in the opposite direction, in the common usage. Usually Papp A→B stands for the apparent permeability from the apical to the basolateral side of a cell layer. As a reminder, the Cmax is the highest concentration seen after dosing.

The values are drawn from ChEMBL document CHEMBL3352721, “Identification, optimization, and pharmacology of acylurea GHS-R1a inverse agonists” (J Med Chem, 2014).
